Measured values from ChEMBL document CHEMBL5260806, “Hydrogen peroxide activated quinone methide precursors with enhanced DNA cross-linking capability and cytotoxicity towards cancer cells” (Eur J Med Chem, 2017).
pIC50: −log10 of the molar value. Calls of active or inactive are those of the source. The calls are words filed in the database; no cut-off is given here.

Legend:
DNA [1] = assay: Induction of [32P]-labeled 49-mer oligonucleotide duplex DNA 25 (unknown origin) interstrand cross-linking at 2 mM for 24 hrs without H2O2 by PAGE; assay type: functional
DNA [2] = assay: Induction of [32P]-labeled 49-mer oligonucleotide duplex DNA 25 (unknown origin) interstrand cross-linking at 2 mM for 48 hrs in presence of 2mM H2O2 by PAGE; assay type: functional
DNA [3] = assay: Induction of [32P]-labeled 49-mer oligonucleotide duplex DNA 25 (unknown origin) interstrand cross-linking assessed as increase in cross linking with increase of pH from 2 to 9 at 2 mM for 24 hrs in presence of H2O2 by PAGE analysis; assay type: functional
ACHN = assay: Anticancer activity against human ACHN cells assessed inhibition of cell growth after 48 hrs by CellTiter-Glo luminescent assay; assay type: functional, cell-based
Procedure, shortened: (§1)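 Renal lines grown in RPMI 1640 with 5% FBS and 2 mM L-glutamine, plated at 5,000–10,000 cells/well in 384-well plates and held 2–3 h at 37 °C, 5% CO2. Compounds were made as 20 mM DMSO stocks, given as ten 2-fold serial dilutions diluted 1:100 into cells, and incubated 48 h. Read-out was CellTiter-Glo luminescence after 10 min at room temperature.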

A498 = assay: Anticancer activity against human A498 cells assessed inhibition of cell growth after 48 hrs by CellTiter-Glo luminescent assay; assay type: functional, cell-based; conditions: A498, 48 h
Procedure, shortened: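 Human tumour cells kept in RPMI 1640 with 5% FBS and 2 mM L-glutamine, seeded at 5,000–10,000 cells/well and left 2–3 h at 37°C, 5% CO2. Drugs taken from 20 mM DMSO stocks, serially halved ten times in DMSO, then added at 1:100 dilution. Cells exposed for 48 h at 37°C. Viability read by CellTiter-Glo luminescence after 10 min at room temperature.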

SN12C = assay: Anticancer activity against human SN12C cells assessed inhibition of cell growth after 48 hrs by CellTiter-Glo luminescent assay; assay type: functional, cell-based
Procedure, shortened: (§2)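 Renal lines grown in RPMI 1640 with 5% FBS and 2 mM L-glutamine, seeded into 384-well plates at 5,000–10,000 cells/well, held 2–3 h at 37 °C, 5% CO2. DMSO stocks (20 mM) serially halved ten times and added at 1:100. Cells exposed 48 h at 37 °C; CellTiter-Glo added, 10 min at room temperature, luminescence read.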

786-0 = assay: Anticancer activity against human 786-0 cells assessed inhibition of cell growth after 48 hrs by CellTiter-Glo luminescent assay; assay type: functional, cell-based; conditions: 786-0, 48 h; procedure, shortened: as §1
[4] = Anticancer activity against human CLL cells assessed as reduction in cell viability incubated for 24 hrs by Annexin/PI staining based fluorescence assay; assay type: functional
Procedure, shortened: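 CLL lymphocytes were taken from patients' peripheral blood (n=3) by Ficoll-Hypaque, suspended in 10% autologous plasma in RPMI, and exposed to 1, 5, 10, 20, 50 and 100 µM. Viability was measured by annexin V/propidium iodide binding. IC50 comes from one representative patient.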

UO-31 = assay: Anticancer activity against human UO-31 cells assessed inhibition of cell growth after 48 hrs by CellTiter-Glo luminescent assay; assay type: functional, cell-based; conditions: UO-31, 48 h; procedure, shortened: as §2
TK-10 = assay: Anticancer activity against human TK-10 cells assessed inhibition of cell growth after 48 hrs by CellTiter-Glo luminescent assay; assay type: functional, cell-based; conditions: TK-10, 48 h; procedure, shortened: as §2
CLL cell [5] = assay: Induction of DNA damage in chronic lymphocytic leukemia patient lymphocytes assessed as apoptosis rate at 10 uM after 24 hrs by annexin/PI staining based flow cytometry; assay type: functional; conditions: Homo sapiens
DNA [6] = assay: Potentiation of H2O2 induced [32P]-labeled 49-mer oligonucleotide duplex DNA 25 (unknown origin) interstrand cross-linking at pH 8 in phosphate buffer solution assessed as rate constant and measured for 24 hrs by PAGE analysis; assay type: functional
MDA-MB-468 = assay: Anticancer activity against human MDA-MB-468 cells assessed inhibition of cell growth after 48 hrs by CellTiter-Glo luminescent assay; assay type: functional, cell-based; conditions: MDA-MB-468, 48 h
Procedure, shortened: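 Cells grown in RPMI 1640 with 5% fetal bovine serum and 2 mM L-glutamine, seeded at 5,000–10,000 cells/well in 384-well plates, preincubated 2–3 h at 37°C, 5% CO2. DMSO stocks (20 mM) serially diluted 2-fold ten times, then added at 1:100. Exposure 48 h at 37°C. Viability read by CellTiter-Glo luminescence after 10 min at room temperature; IC50 derived.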

CAKI-1 = assay: Anticancer activity against human CAKI-1 cells assessed inhibition of cell growth after 48 hrs by CellTiter-Glo luminescent assay; assay type: functional, cell-based; conditions: CAKI-1, 48 h; procedure, shortened: as §1
CLL cell [7] = assay: Induction of DNA damage in chronic lymphocytic leukemia patient lymphocytes assessed as gamma-H2Ax phosphorylation at Ser139 residue at 10 uM after 24 hrs by FITC-staining based flow cytometry; assay type: functional; conditions: Homo sapiens
Procedure, shortened: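 Patient CLL lymphocytes, Ficoll-hypaque isolated, in RPMI with 10% autologous plasma, untreated or exposed to 10 µM for 24 h. Cells washed in PBS, fixed in ice-cold 70% ethanol and held at −20 °C. Then permeabilised, stained with FITC anti-H2AX Ser139 antibody and read by flow cytometry.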

[8] = Toxicity in healthy human lymphocytes assessed as reduction in cell viability at 10 uM after 24 hrs by Annexin/PI staining based fluorescence assay; conditions: lymphocyte
Procedure, shortened: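 Normal donor lymphocytes (n=2) isolated from peripheral blood by Ficoll-hypaque, in RPMI with 10% autologous plasma. Exposed to 10 µM for 24 h; % viable cells by annexin/PI binding.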

SMILES | Activity (DNA [1]) | Activity (DNA [2]) | Activity (DNA [3]) | pIC50 (ACHN) | pIC50 (A498) | pIC50 (SN12C) | pIC50 (786-0) | pIC50 [4] | pIC50 (UO-31) | pIC50 (TK-10) | Activity (CLL cell [5]) | Ka (DNA [6]) | pIC50 (MDA-MB-468) | pIC50 (CAKI-1) | Activity (CLL cell [7]) | Activity [8]
CC(=O)OCc1cccc(COC(C)=O)c1B1OC(C)(C)C(C)(C)O1 | 0% | 20% |  |  |  |  |  |  |  |  |  |  |  |  |  | 
COc1cc(OC)c(CBr)c(B2OC(C)(C)C(C)(C)O2)c1CBr |  | 20% |  |  |  |  |  |  |  |  |  |  |  |  |  | 
CC(=O)OCc1cc(O)cc(COC(C)=O)c1B1OC(C)(C)C(C)(C)O1 | 0% | 32% |  |  |  |  |  |  |  |  |  |  |  |  |  | 
COc1c(CBr)c(B2OC(C)(C)C(C)(C)O2)c(CBr)c(OC)c1OC | 0% | 0% | inactive |  |  |  |  |  |  |  |  |  |  |  |  | 
O=C(O)CCCc1ccc(N(CCCl)CCCl)cc1 [CHLORAMBUCIL] |  |  |  | 3.88 | 3.55 | 3.87 | 4.26 | 4.01 | 4.39 |  |  |  |  |  |  | 
N[C@@H](Cc1ccc(N(CCCl)CCCl)cc1)C(=O)O [MELPHALAN] |  |  |  | 4.28 | 3.87 | 4.15 | 4.72 | 4.11 | 4.37 | 4.26 |  |  |  |  |  | 
CC1(C)OB(c2c(CBr)cc(O)cc2CBr)OC1(C)C | 0% | 50% |  | 4.45 |  | 4.61 | 4.56 | 4.68 | 4.71 | 4.45 | Active | 0.000201 s⁻¹ | 4.96 | 4.42 | Active | Non-Toxic
CC1(C)OB(c2c(CBr)cccc2CBr)OC1(C)C | 0% | 22% |  | 4.57 | 4.48 | 4.57 | 4.69 | 4.32 | 4.60 | 4.67 | Active | 8.8e-05 s⁻¹ | 4.92 |  | Active | Non-Toxic
COc1cc(COC(C)=O)c(B2OC(C)(C)C(C)(C)O2)c(COC(C)=O)c1 | 0% | 26% |  |  |  |  |  |  |  |  |  |  |  |  |  | 
